For orientation: IC50 means the concentration at which inhibition is half-maximal. Read a low IC50 as greater potency. A word on the inhibition: it is the drop in the measured response relative to a control, in per cent. Low readings indicate little suppression, high ones strong suppression.

Data set [1] relates to KLE cells. Type of data set: cell-based.
The test system of data set [2] is KLE cells. The experiment in a line: Cell cycle analysis. The conditions noted are these: 72 h; for % of cells in >4N / % of cells in G0/G1 / % of cells in G2/M / % of cells in S / % of cells in Sub-G1: mean ± SD; for cell cycle effects in CYP1B1-inhibited KLE cells / cell cycle effect in KLE cells compared to untreated cells: 10 and 100 μM. Type of data set: cell-based, human. Put shortly: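 KLE cells, day 7 post-seeding, exposed to 10 or 100 μM prodrug with or without 10 μM α-NF for 72 h; untreated cells received no prodrug. Cells harvested, fixed in 70% (v/v) ethanol at −20°C overnight, then stained with PI/RNase buffer for 30 min at room temperature. DNA content read by flow cytometry. Run in triplicate or quadruplicate.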

The test system of data set [3] is KLE cells. The experiment in a line: Annexin V-FITC/PI apoptosis assay in KLE cells. Type of data set: cell-based, human. The conditions noted are these: for pro-apoptotic effect (early apoptotic cell population relative to untreated cells): 50 μM, without α-NF, 24, 48 and 72 h; for concentration dependence of pro-apoptotic effect: 10, 50 and 100 μM, without α-NF, 72 h. The method, boiled down: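 KLE cells grown in DMEM/F-12 (1:1) with 10% FBS were seeded in 6-well plates and used on day 7 post-seeding. Prodrug was given without α-NF at 50 μM for 24, 48 or 72 h, or at 10, 50 or 100 μM for 72 h. Controls received no prodrug. Cells were double-stained with Annexin V-FITC/PI and run on flow cytometry. % early apoptotic cells was compared with untreated controls by one-way ANOVA with Dunnett post test. Triplicate or quadruplicate.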

Data set [4] is described as follows: Resazurin cytotoxicity assay in CYP1B1-transfected HEK293T cells. Type of data set: cell-based. The settings on record: human, HEK293T cells transfected with CYP1B1. On the technique in general: The colour change of resazurin is a common sign of viable cells or microbes.
Data set [5] in a line: Resazurin cytotoxicity assay in wild-type HEK293T cells. The conditions noted are these: human. Type of data set: cell-based. The method, boiled down: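 Untransfected HEK293T cells in DMEM with 10% FBS, seeded at 5,000 cells/well and held 24 h. Prodrug given at 0–100 μM with medium changed daily for 69 h. Resazurin (0.01% w/v) added for a further 3 h (72 h total). Fluorescence read at ex 565/em 595 nm. IC50 from variable-slope dose-response fit. Controls: 0.1% DMSO vehicle and 2% Triton X-100.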

The nature of data set [6]: Resazurin cytotoxicity assay in HepaRG cells. The settings on record: human. The data set is classed as cell-based. The method, boiled down:
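HepaRG cells grown 2 weeks in Growth medium, then 2 weeks in Differentiation medium, then seeded at 5,000 cells/well. Prodrug given at 0–100 μM with medium changed daily for 69 h. Resazurin (0.01% w/v) added for a further 3 h (72 h total). Fluorescence read at ex 565/em 595 nm. IC50 from variable-slope dose-response fit. Controls: 0.1% DMSO vehicle and 2% Triton X-100.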

The conditions of data set [7]: after the 14th daily oral administration of 6 mg/kg, vervet monkeys; cited from earlier work.
The test system of data set [8] is CYP1B1. In words: EROD activity assay in KLE cells. Type of data set: cell-based. The settings on record: human, probe 7-ER (0.8 μM).
Setting [9] is: 100 μM prodrug, with 10 μM α-NF.

Turning to `CON=C(N)c1ccc(-c2ccc(-c3ccc(C(N)=NOC)cc3)o2)cc1` [DB289, 2,5-bis[4-amidinophenyl]furan-bis-O-methylamidoxime], in data set [1] (50 μM prodrug, KLE cells without α-NF, normalized to vehicle control), the “viability of KLE cells” value was determined as 21%. In data set [2] (10 μM prodrug, with 10 μM α-NF), the “% of cells in >4N” value was 5.3 ± 1.0%, the “% of cells in G0/G1” value came to 39.5 ± 0.6%, the “% of cells in G2/M” value is listed as 39.3 ± 2.9% and the “% of cells in S” value came out at 9.8 ± 1.4%. Moreover, the “% of cells in Sub-G1” value in data set [2] (10 μM prodrug, with 10 μM α-NF) is given as 5.4 ± 0.0%. In data set [2] (10 μM prodrug, without α-NF), the “% of cells in >4N” value was determined as 1.7 ± 0.6%, the “% of cells in G0/G1” value came to 40.0 ± 1.7%, the “% of cells in G2/M” value is 45.0 ± 5.2% and the “% of cells in S” value is given as 5.3 ± 1.1 %. For the same compound, the “% of cells in Sub-G1” value in data set [2] (10 μM prodrug, without α-NF) was found to be 5.1 ± 1.4%. In data set [2] (setting [9]), the “% of cells in >4N” value came out at 3.6 ± 0.4%, the “% of cells in G0/G1” value amounted to 43.2 ± 3.4%, the “% of cells in G2/M” value came to 42.4 ± 2.6% and the “% of cells in S” value was determined as 6.1 ± 1.1%. Moreover, in data set [2] (setting [9]), the “% of cells in Sub-G1” value is 4.7 ± 1.0%. Besides, in data set [2] (100 μM prodrug, without α-NF), the “% of cells in >4N” value is recorded as 4.5 ± 1.3%, the “% of cells in G0/G1” value was found to be 43.2 ± 0.8 %, the “% of cells in G2/M” value is reported as 39.5 ± 0.2% and the “% of cells in S” value amounted to 8.3 ± 1.0 %. Besides, the “% of cells in Sub-G1” value in data set [2] (100 μM prodrug, without α-NF) was determined as 4.5 ± 0.7%. Besides, the “cell cycle effects in CYP1B1-inhibited KLE cells” value in data set [2] (with 10 μM α-NF) was “absent”. In addition, the “cell cycle effect in KLE cells compared to untreated cells” value in data set [2] (without α-NF) is recorded as “concentration-dependent G0/G1 cell cycle arrest”. Further, in data set [3], the “pro-apoptotic effect (early apoptotic cell population relative to untreated cells)” value is on record as “significant increase in the early apoptotic cell population” and the “concentration dependence of pro-apoptotic effect” value is recorded as “concentration-dependent pro-apoptotic effects”.
`CONC(=N)c1ccc(-c2ccc(-c3ccc(C(=N)NOC)cn3)o2)cc1` [DB844, N-methoxy-6-{5-[4-(N-methoxyamidino)phenyl]-furan-2-yl}-nicotinamidine] displayed an IC50 at 72 h in data set [4] of 38.8 ± 0.9 µM. This compound also showed an IC50 at 72 h in data set [5] of 37.9 ± 0.9 µM. For the same compound, 76.3 ± 1.6 µM corresponded to half-maximal inhibition in data set [6] (IC50 at 72 h). Besides, in data set [2] (10 μM prodrug, with 10 μM α-NF), the “% of cells in >4N” value amounted to 4.9 ± 0.9%, the “% of cells in G0/G1” value stood at 41.1 ± 1.5%, the “% of cells in G2/M” value stood at 40.7 ± 2.9% and the “% of cells in S” value is reported as 7.9 ± 1.5%. For the same compound, the “% of cells in Sub-G1” value in data set [2] (10 μM prodrug, with 10 μM α-NF) is listed as 4.1 ± 1.1%. For the same compound, in data set [2] (10 μM prodrug, without α-NF), the “% of cells in >4N” value amounted to 6.3 ± 1.9%, the “% of cells in G0/G1” value amounted to 38.7 ± 2.1%, the “% of cells in G2/M” value is reported as 47.3 ± 0.5% and the “% of cells in S” value was 8.0 ± 1.4 %. Besides, the “% of cells in Sub-G1” value in data set [2] (10 μM prodrug, without α-NF) was found to be 4.6 ± 0.8%. Further, in data set [2] (setting [9]), the “% of cells in >4N” value came to 3.4 ± 0.6%, the “% of cells in G0/G1” value is given as 43.3 ± 0.4%, the “% of cells in G2/M” value amounted to 41.8 ± 1.1% and the “% of cells in S” value is on record as 5.6 ± 0.7%. The “% of cells in Sub-G1” value in data set [2] (setting [9]) turned out to be 4.3 ± 0.9%. In data set [2] (100 μM prodrug, without α-NF), the “% of cells in >4N” value is listed as 3.7 ± 0.9%, the “% of cells in G0/G1” value came to 43.9 ± 1.2 %, the “% of cells in G2/M” value is recorded as 40.6 ± 1.3% and the “% of cells in S” value came to 6.6 ± 1.1 %. Besides, the “% of cells in Sub-G1” value in data set [2] (100 μM prodrug, without α-NF) is listed as 5.3 ± 1.5%. Moreover, in data set [2] (with 10 μM α-NF), the “cell cycle effects in CYP1B1-inhibited KLE cells” value is “absent”. The “cell cycle effect in KLE cells compared to untreated cells” value in data set [2] (without α-NF) is “concentration-dependent G0/G1 cell cycle arrest”. Besides, in data set [3], the “pro-apoptotic effect (early apoptotic cell population relative to untreated cells)” value is “significant increase in the early apoptotic cell population” and the “concentration dependence of pro-apoptotic effect” value is given as “concentration-dependent pro-apoptotic effects”. Also, in data set [7], the “average maximal plasma concentration” value is 0.43 µM.
For the compound `O=c1cc(-c2ccccc2)oc2c1ccc1ccccc12` [α-NF, α-naphthoflavone], the “cytotoxic effect on KLE cells” value in data set [1] (α-NF up to 15 μM) is reported as “did not show any cytotoxic effect”. Moreover, the inhibition at 24 h, 1 μM in data set [8] stood at 81%.

The values above are taken from article PMC8559613 (Journal of biomolecular screening, 2016).
